The nature of experiment [1]: reducers of endogenous Her2 protein level, primary screen, SKBR3 breast tumor cells, AlphaScreen, ATP viability (AID 461;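 active means Her2 level under about 52% in both replicate screens, with viability over 70% of control, limit read from the data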;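 on Her2 level: lower value means less Her2 protein in the cells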;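 on viability: percent of carrier control wells set as 100% viability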). Particulars: 18-24 h, measured here: SKBR3 viability, ATP luminescence, at 10 µM.
Experiment [2] addresses Receptor tyrosine-protein kinase erbB-2 (Homo sapiens) (UniProt P04626). Described as above. The note with it: 18-24 h, at 10 µM, stronger effect = lower value.
Experiment [3] can be described thus: SK-BR-3 cell growth inhibitors, pilot screen, 24 h, human (AID 572;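 active means viability at or below 10% of carrier control in both of two separate runs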;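 further: compound exposure lasted between 18 and 24 h rather than exactly 24 h; 100% = carrier-treated control wells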). The note with it: SK-BR-3 viability, CellTiter-Glo luminescence, at 10 µM, stronger effect = lower value. Background: Cellular ATP, detected with luciferase, serves as a proxy for viable cell number.
The nature of experiment [4]: HUVEC growth inhibition – cell-based, human, primary screen (AID 575;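 active means viability at or below 30% in both replicate assays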;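 further: 100% = median of untreated cell wells with 0.1% DMSO on each plate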). The note with it: HUVEC proliferation, CellTiter-Glo luminescence, 72 h; at 10 µM; stronger effect = lower value. A digest of the protocol: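 System – primary HUVEC, no more than 12 passages · Medium – Low-serum (2% FBS) EBM, supplemented · Times – 72 h exposure, 37 °C, 5% CO2, 30 min RT equilibration · Measured by – luminescent ATP assay · Read-out – % viability relative to median vehicle-well signal on each plate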

Experiment [5] in a line: growth inhibitors of H69AR lung tumor, primary screen, human, duplicate replicates (AID 580;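 active means viability at or under a set limit in both replicates, limit being median viability minus 3 SD, cut at about 48% in these data, passing the limit was not always enough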;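 further: 100% = mean luminescence of untreated wells and 0% = no signal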). Particulars: H69AR lung tumor cells viability, ATP luminescence, 72 h; at 10 µM; stronger effect = lower value.
The nature of experiment [6]: reversal of MRP1-mediated doxorubicin resistance, pilot screen, H69AR cells, doxorubicin co-treatment (AID 601;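 active means viability loss from added drug above about 55%, and viability with drug at most 40%, in both replicates, limit read from the data, passing the limit was not always enough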). The note with it: CellTiter-Glo, 72 h, at 10 µM; for differential viability (reversal): stronger effect = higher value.
Experiment [7] is described as follows: 384-well plate pilot, post-Golgi transport modulator project, inhibition of yeast transport mutant growth (AID 636; in the data active means inhibition above about 31%). The note with it: absorbance 615 nm, about 18 h, stronger effect = higher value.
The nature of experiment [8]: growth suppression of yeast trafficking mutant, preliminary HTS, modulators of trafficking downstream of Golgi apparatus project, 1536-format plate, OD 615 nm (AID 637). Particulars: yeast transport mutant growth, absorbance 615 nm, 18 h; stronger effect = higher value.
[9] abbreviates: H69AR cells + 2 uM doxorubicin, measured here: viability with 2 uM doxorubicin, stronger effect = lower value.
[10] abbreviates: H69AR cells, compound alone cytotoxicity.

Active and inactive are the calls of the source. Unless noted, no stated cut-off is given here; in the data, active means inhibition above about 30%; inactive means the rest.

Chain of Receptor tyrosine-protein kinase erbB-2 (Homo sapiens) (P04626 whole entry, looked up): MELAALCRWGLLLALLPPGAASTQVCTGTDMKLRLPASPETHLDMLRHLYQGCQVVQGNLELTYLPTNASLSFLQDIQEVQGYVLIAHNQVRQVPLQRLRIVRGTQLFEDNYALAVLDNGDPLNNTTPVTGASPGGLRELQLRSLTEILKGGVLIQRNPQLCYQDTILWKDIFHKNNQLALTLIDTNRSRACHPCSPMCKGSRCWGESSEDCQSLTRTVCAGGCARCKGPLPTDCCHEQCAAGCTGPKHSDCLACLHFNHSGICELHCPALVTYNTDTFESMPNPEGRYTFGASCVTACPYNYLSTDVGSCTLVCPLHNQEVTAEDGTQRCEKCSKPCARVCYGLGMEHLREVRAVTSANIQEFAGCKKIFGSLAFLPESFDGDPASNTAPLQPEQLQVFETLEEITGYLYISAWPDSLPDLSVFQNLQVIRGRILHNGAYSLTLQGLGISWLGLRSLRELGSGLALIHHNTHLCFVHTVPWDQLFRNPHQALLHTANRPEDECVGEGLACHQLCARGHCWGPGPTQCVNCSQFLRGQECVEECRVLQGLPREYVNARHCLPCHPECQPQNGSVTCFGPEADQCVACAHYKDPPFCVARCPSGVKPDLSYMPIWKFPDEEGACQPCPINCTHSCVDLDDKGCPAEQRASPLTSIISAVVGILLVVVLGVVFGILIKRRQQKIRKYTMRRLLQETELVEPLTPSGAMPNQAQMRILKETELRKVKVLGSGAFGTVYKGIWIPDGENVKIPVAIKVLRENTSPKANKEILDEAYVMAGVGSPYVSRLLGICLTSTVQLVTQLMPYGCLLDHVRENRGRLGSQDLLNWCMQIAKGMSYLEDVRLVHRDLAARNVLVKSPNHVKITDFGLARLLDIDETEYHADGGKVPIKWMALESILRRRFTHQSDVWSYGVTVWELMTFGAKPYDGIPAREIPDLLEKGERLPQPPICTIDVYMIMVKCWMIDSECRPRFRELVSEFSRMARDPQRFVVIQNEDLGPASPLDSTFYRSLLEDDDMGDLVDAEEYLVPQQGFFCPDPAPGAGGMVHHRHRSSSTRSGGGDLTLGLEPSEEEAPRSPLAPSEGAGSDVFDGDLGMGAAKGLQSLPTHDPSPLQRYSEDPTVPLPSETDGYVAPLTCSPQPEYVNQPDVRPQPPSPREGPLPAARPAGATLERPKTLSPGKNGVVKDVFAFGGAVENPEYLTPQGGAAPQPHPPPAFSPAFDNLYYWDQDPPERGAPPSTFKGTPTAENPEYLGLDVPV

On to `COc1ccccc1OCC(=O)Nc1cccc(-c2nc3ccccc3o2)c1`, for which the viability was 104% in experiment [1]; 104% (inactive) in experiment [3]; 52.8% (inactive) in experiment [4]; 65.1% (inactive) in experiment [5]; 79.3% in experiment [6] (setting [9]); 65.1% in experiment [6] (setting [10]). Moreover, the Her2 level in experiment [2] is 78.5% (inactive). The differential viability (reversal) in experiment [6] (H69AR cells + 2 uM doxorubicin) is -14.2% (inactive). For the same compound, the values for the inhibition in experiment [7] and in experiment [8] were -0.13% (inactive) and 23% (inactive), respectively.

`CCN1CCN(CCCNC(=O)C2c3ccccc3C(=O)N(C)C2c2ccc(OC)cc2)CC1` (stereo not given): the viability is 102% in experiment [1]; 102% (inactive) in experiment [3]; 95.9% (inactive) in experiment [4]; 110% (inactive) in experiment [5]; 93.2% in experiment [6] (setting [9]); 110% in experiment [6] (setting [10]). Further, the Her2 level in experiment [2] is 99% (inactive). Moreover, the differential viability (reversal) in experiment [6] (H69AR cells + 2 uM doxorubicin) is 16.8% (inactive). The figures for the inhibition in experiment [7] and in experiment [8] were -1.64% (inactive) and -0.79% (inactive), respectively.

Take `COc1ccccc1CNC(=O)CCNC(=O)Cn1ccc2ccccc2c1=O`: the viability is 93% in experiment [1]; 93% (inactive) in experiment [3]; 98.3% (inactive) in experiment [4]; 100% (inactive) in experiment [5]; 87.4% in experiment [6] (setting [9]); 100% in experiment [6] (setting [10]). Moreover, the Her2 level in experiment [2] was 92% (inactive). The differential viability (reversal) in experiment [6] (H69AR cells + 2 uM doxorubicin) is 12.8% (inactive). For the same compound, the inhibition in experiment [7] was -0.13% (inactive); in experiment [8], 4.59% (inactive).

Turning to `CC(=O)Nc1ccc(S(=O)(=O)NCC(C)NS(=O)(=O)c2ccc(NC(C)=O)cc2)cc1` (stereo not given), the viability is 106% in experiment [1]; 106% (inactive) in experiment [3]; 94.5% (inactive) in experiment [4]; 98.6% (inactive) in experiment [5]; 95.5% in experiment [6] (setting [9]); 98.6% in experiment [6] (setting [10]). Further, the Her2 level in experiment [2] was 114% (inactive). Further, the differential viability (reversal) in experiment [6] (H69AR cells + 2 uM doxorubicin) was 3.06% (inactive). The inhibition in experiment [7] is 0.13% (inactive); in experiment [8] it was -1.27% (inactive).

In the case of `COC(=O)c1c(-c2cccs2)csc1NC(=O)CN1CCOCC1`, the viability in experiment [1] is 103%; in experiment [3], 103% (inactive); in experiment [4] it was 86.6% (inactive); in experiment [5], 82.1% (inactive); in experiment [6] (setting [9]), 81.4%; in experiment [6] (setting [10]) it was 82.1%. In experiment [2], the Her2 level is 98.5% (inactive). Further, in experiment [6] (H69AR cells + 2 uM doxorubicin), the differential viability (reversal) is 0.685% (inactive). Further, the inhibition is -0.13% (inactive) in experiment [7] and -1.13% (inactive) in experiment [8].

With `CCCOC(=O)c1ccc(-c2c(C)noc2-c2ccc(OC)cc2O)o1`, the viability in experiment [1] is 98%; in experiment [3], 98% (inactive); in experiment [4], 46.3% (inactive); in experiment [5], 75.8% (inactive); in experiment [6] (setting [9]), 86%; in experiment [6] (setting [10]), 75.8%. Moreover, the Her2 level in experiment [2] was 74.5% (inactive). For the same compound, in experiment [6] (H69AR cells + 2 uM doxorubicin), the differential viability (reversal) is -10.3% (inactive). Also, the figures for the inhibition in experiment [7] and in experiment [8] were -4.81% (inactive) and -9.33% (inactive), respectively.

On to `CC(C(=O)NCc1cccnc1)N1C(=O)c2ccccc2C1=O` (stereo not given), for which the viability in experiment [1] is 103%; in experiment [3], 103% (inactive); in experiment [4] it was 99.9% (inactive); in experiment [5], 93.7% (inactive); in experiment [6] (setting [9]), 97.5%; in experiment [6] (setting [10]), 93.7%. The Her2 level in experiment [2] is 97% (inactive). For the same compound, in experiment [6] (H69AR cells + 2 uM doxorubicin), the differential viability (reversal) was -3.79% (inactive). Also, the results for the inhibition in experiment [7] and in experiment [8] were -3.03% (inactive) and -4.36% (inactive), respectively.

Regarding `NC(=O)C1(N2CCCCC2)CCN(Cc2ccccc2Cl)CC1`, the viability in experiment [1] is 102%; in experiment [3], 102% (inactive); in experiment [4], 87.8% (inactive); in experiment [5], 83.8% (inactive); in experiment [6] (setting [9]), 80.8%; in experiment [6] (setting [10]), 83.8%. Besides, in experiment [2], the Her2 level was 77% (inactive). The differential viability (reversal) in experiment [6] (H69AR cells + 2 uM doxorubicin) is 3.07% (inactive). In addition, the inhibition in experiment [7] is -6.62% (inactive); in experiment [8], -1.17% (inactive).

`O=C1CC(c2cccc(Cl)c2)CC(O)=C1C=NCCCO` (stereo not given): the viability is 102% in experiment [1]; 102% (inactive) in experiment [3]; 83.7% (inactive) in experiment [4]; 103% (inactive) in experiment [5]; 98.1% in experiment [6] (setting [9]); 103% in experiment [6] (setting [10]). Moreover, in experiment [2], the Her2 level was 90.5% (inactive). In addition, the differential viability (reversal) in experiment [6] (H69AR cells + 2 uM doxorubicin) was 4.62% (inactive). The values for the inhibition in experiment [7] and in experiment [8] were -6.27% (inactive) and -0.33% (inactive), respectively.

For the compound `CN(C)CCCN1C(=O)c2oc3ccccc3c(=O)c2C1c1cccs1` (stereo not given), the viability was 110% in experiment [1]; 110% (inactive) in experiment [3]; 99% (inactive) in experiment [4]; 86.1% (inactive) in experiment [5]; 80.8% in experiment [6] (setting [9]); 86.1% in experiment [6] (setting [10]). Also, in experiment [2], the Her2 level is 93.5% (inactive). Moreover, the differential viability (reversal) in experiment [6] (H69AR cells + 2 uM doxorubicin) is 5.31% (inactive). Besides, the inhibition in experiment [7] is -1.95% (inactive); in experiment [8], 1.67% (inactive).

Take `COC(=O)c1ccc(-c2ccc(CNCC(O)c3ccccc3)o2)cc1` (stereo not given): the viability was 111% in experiment [1]; 111% (inactive) in experiment [3]; 88.8% (inactive) in experiment [4]; 101% (inactive) in experiment [5]; 92.2% in experiment [6] (setting [9]); 101% in experiment [6] (setting [10]). In addition, the Her2 level in experiment [2] was 101% (inactive). The differential viability (reversal) in experiment [6] (H69AR cells + 2 uM doxorubicin) is 8.78% (inactive). The inhibition in experiment [7] is -2.03% (inactive); in experiment [8], 1.83% (inactive).

With `O=C(Nc1ccc2c(c1)nc1n2CCSC1)c1ccccc1`, the viability in experiment [1] is 97%; in experiment [3], 97% (inactive); in experiment [4] it was 108% (inactive); in experiment [5], 92.7% (inactive); in experiment [6] (setting [9]), 76.8%; in experiment [6] (setting [10]) it was 92.7%. Also, the Her2 level in experiment [2] is 114% (inactive). Besides, the differential viability (reversal) in experiment [6] (H69AR cells + 2 uM doxorubicin) was 15.9% (inactive). The results for the inhibition in experiment [7] and in experiment [8] were -0.26% (inactive) and -6% (inactive), respectively.

For `CCOC(=O)c1ccc2nc(C)c3c(c2c1)OC(C)C3` (stereo not given), the viability was 92% in experiment [1]; 92% (inactive) in experiment [3]; 97.1% (inactive) in experiment [4]; 87.9% (inactive) in experiment [5]; 76.9% in experiment [6] (setting [9]); 87.9% in experiment [6] (setting [10]). For the same compound, the Her2 level in experiment [2] is 124% (inactive). Also, the differential viability (reversal) in experiment [6] (H69AR cells + 2 uM doxorubicin) is 11% (inactive). In addition, the inhibition in experiment [7] is -2.6% (inactive); in experiment [8], -5.67% (inactive).

As to `O=C(O)C1CC=CCC1C(=O)Nc1cc(Cl)ccc1Cl` (stereo not given), the viability in experiment [1] is 86%; in experiment [3] it was 86% (inactive); in experiment [4] it was 81.2% (inactive); in experiment [5], 93.5% (inactive); in experiment [6] (setting [9]), 84.7%; in experiment [6] (setting [10]) it was 93.5%. The Her2 level in experiment [2] was 100% (inactive). Moreover, the differential viability (reversal) in experiment [6] (H69AR cells + 2 uM doxorubicin) was 8.81% (inactive). Also, the results for the inhibition in experiment [7] and in experiment [8] were 0% (inactive) and -0.82% (inactive), respectively.

For `O=C(CSc1nc(-c2ccccc2)cs1)NC(=O)NCc1ccco1`, the viability in experiment [1] was 86.5%; in experiment [3], 86.5% (inactive); in experiment [4] it was 58.4% (inactive); in experiment [5], 76.7% (inactive); in experiment [6] (setting [9]) it was 77.6%; in experiment [6] (setting [10]), 76.7%. Further, in experiment [2], the Her2 level was 77.5% (inactive). Also, the differential viability (reversal) in experiment [6] (H69AR cells + 2 uM doxorubicin) is -0.93% (inactive). The inhibition in experiment [7] was -5.6% (inactive); in experiment [8], 2.06% (inactive).

`CCOC(=O)N1CCC2(O)CCCCC2C1c1ccc(F)cc1` (stereo not given): the viability is 102% in experiment [1]; 102% (inactive) in experiment [3]; 91.3% (inactive) in experiment [4]; 96.8% (inactive) in experiment [5]; 88.5% in experiment [6] (setting [9]); 96.8% in experiment [6] (setting [10]). Besides, the Her2 level in experiment [2] was 125% (inactive). Further, the differential viability (reversal) in experiment [6] (H69AR cells + 2 uM doxorubicin) was 8.28% (inactive). In addition, the values for the inhibition in experiment [7] and in experiment [8] were -3.33% (inactive) and 30.8% (active), respectively.

As a reminder, the viability is a read-out of living cells in per cent, often relative to untreated cells. What is called inhibition is the drop in the measured response relative to a control, in per cent.

(Values after PubChem BioAssay.)
